Data published in PubChem BioAssay AID588830 (Broad Institute, 2011).
The source made the active and inactive calls.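 How the source made its calls: active means fitted IC50 for falling signal at or below ten times the top tested dose; inconclusive means flat fit with 30 to 70% signal loss, or poor fit; inactive means the rest.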

Test system: ldlA[mSR-BI] CHO cells viability, CellTiter-Glo ATP, 3 h
Test: short-term cytotoxicity in ldlA[mSR-BI] cells, dose response, cytotoxicity control for SR-BI HDL uptake inhibitor project, cell-based, CellTiter-Glo luminescence, 3 h, dry powder (AID 588830)
Conditions: not given
Outline: (§1)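 Test system – ldlA[mSR-BI] cells, scavenger receptor B1-expressing line · Buffer or medium – PSG and 10% FCS in Ham's F12 · Compound dosing – 8-concentration series per compound, added by pin transfer · Times – 3 h at 37 °C, then 10 min with reagent · Measured by – luminescence of cellular ATP via Cell Titer Glo reagent · Measure – cytotoxicity IC50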

Row | SMILES | IC50
1 | O=C(Nc1cc(Cl)ccc1Cl)c1cc(Cl)ccc1NS(=O)(=O)c1ccc(Cl)c([N+](=O)[O-])c1 | > 70 µM (inactive)
2 | C[C@H]1CN([C@@H](C)CO)C(=O)c2cccc(NC(=O)Nc3ccccc3)c2O[C@@H]1CN(C)Cc1ccc(C(F)(F)F)cc1 | 66.6 µM
3 | Cc1cc(C(=O)C(C)OC(=O)C2=NNC(=O)CC2)c(C)n1-c1ccc(OC(F)F)cc1 (stereo not drawn) | > 70 µM (inactive)
4 | Cc1ccc2oc(-c3cccc(NC(=O)c4cc(-n5cnnc5)ccc4Cl)c3)nc2c1 | 12.8 µM
5 | Cc1ccc(-c2nnc(N3CCC(C)CC3)c3ccccc23)cc1C | 68.5 µM
6 | CCOc1ccccc1/C=C/c1onc(C)c1S(=O)(=O)N1CCC(C(=O)NC(C)(C)C)CC1 | > 70 µM (inactive)
7 | O=C(Nc1ccc(-c2nc3ccc(NC(=O)c4ccccc4)cc3[nH]2)cc1)c1ccccc1 | > 70 µM (inactive)

Test system: not listed separately
Test: as above
Conditions: ldlA[mSR-BI] CHO cells viability, CellTiter-Glo ATP, 3 h; at 35 µM (top of the series)
Outline: as §1

Row | SMILES | activity change, negative = cytotoxicity
8 | C[C@H](CO)N1C[C@H](C)[C@H](CN(C)S(=O)(=O)c2ccc(F)cc2)Oc2ccc(NS(C)(=O)=O)cc2C1=O | -6.43% (inactive)
9 | O=C(Nc1ccc(-c2nc3cc(NC(=O)c4ccccc4Cl)ccc3o2)cc1)c1ccccc1Cl | 11.9% (inactive)
10 | O=C(Nc1cc(Cl)ccc1Cl)c1cc(Br)ccc1NS(=O)(=O)c1ccc(Cl)c([N+](=O)[O-])c1 | -11.2% (inactive)
11 | Nc1ccc(C(=O)Nc2ccc(-c3nc4ccc(NC(=O)c5ccc(N)cc5)cc4[nH]3)cc2)cc1 | 7.17% (inactive)
12 | CCOC(=O)N1CCC(NC(=O)c2ccc3c(c2)N(Cc2ccc(F)cc2)CCS3)CC1 | -4.76% (inactive)
13 | C[C@H]1CN([C@@H](C)CO)C(=O)c2cccc(NC(=O)Nc3ccccc3)c2O[C@@H]1CN(C)Cc1ccccc1 | 0.984% (inactive)
14 | C[C@H](CO)N1C[C@H](C)[C@@H](CN(C)S(=O)(=O)c2ccc(F)cc2)Oc2ccc(NC(=O)Cc3cn(C)c4ccccc34)cc2C1=O | -0.528% (inactive)
15 | CC(OC(=O)c1cccc(NS(C)(=O)=O)c1)C(=O)Nc1ccc(N2CCOCC2)cc1 (stereo not drawn) | -7.82% (inactive)
16 | CCOC(=O)Nc1cccc(NC(=O)c2cc(OC)cc(OC)c2)c1 | -7.68% (inactive)
17 | C[C@H]1CN([C@@H](C)CO)C(=O)c2cccc(N(C)C)c2O[C@@H]1CN(C)Cc1ccc(Cl)c(Cl)c1 | -3.41% (inactive)

Same assay, conditions: ldlA[mSR-BI] CHO cells viability, CellTiter-Glo ATP, 3 h; at 68 µM (top of the series)

Row | SMILES | activity change, negative = cytotoxicity
18 | CCOc1ccc(NC(=O)CN2CCN(CC(=O)Nc3cc(OC)cc(OC)c3)CC2)cc1 | -11.7% (inactive)
